Test results reported in ChEMBL document CHEMBL1156334, “New Angiopep-modified doxorubicin (ANG1007) and etoposide (ANG1009) chemotherapeutics with increased brain penetration” (J Med Chem, 2010).
Each block holds one molecule with its values, some of them ahead of it.

Columns and labels:
[1] = Cytotoxicity against human U87MG cells after 48 hrs by [3H]thymidine incorporation assay; assay type: functional, cell-based, U-87MG ATCC; conditions: U-87 MG
Procedure, shortened: (§1)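 Tumor cells were seeded at 5000 per well and exposed to increasing drug concentrations for 48 h. The medium was then aspirated and cells pulse-labeled for 2 h at 37 °C in fresh medium with 2 μCi/mL [methyl-3H]thymidine. Cells were harvested and tritium was counted by scintillation. Incorporation was plotted against concentration to estimate IC50.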

SK-HEP1 = test: Cytotoxicity against human SKHEP1 cells after 48 hrs by [3H]thymidine incorporation assay; assay type: functional, cell-based; procedure, shortened: as §1
NCI-H460 = test: Cytotoxicity against human NCI-H460 cells after 48 hrs by [3H]thymidine incorporation assay; assay type: functional, cell-based; procedure, shortened: as §1
[2] = Cell cycle arrest in human U87MG cells assessed as accumulation at G0/G1 phase at 33 nM after 24 hrs by flow cytometry; assay type: functional, cell-based; conditions: U-87MG ATCC
Procedure, shortened: (§2)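 Exponentially growing U87 MG cells in flasks were treated with drug or left untreated as controls. Cells were trypsinized, washed twice in PBS, fixed in 70% ice-cold ethanol, and stained with 50 μg/mL propidium iodide plus 0.5 mg/mL RNase in 10 mM Tris, 5 mM MgCl2. DNA content was measured by flow cytometry and given as % of cells per phase, from one representative of three experiments.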

[3] = Cell cycle arrest in human U87MG cells assessed as accumulation at S phase at 33 nM after 24 hrs by flow cytometry; assay type: functional, cell-based; conditions: U-87MG ATCC; procedure, shortened: as §2
[4] = Cell cycle arrest in human U87MG cells assessed as accumulation at G2/M phase at 33 nM after 24 hrs by flow cytometry; assay type: functional, cell-based; conditions: U-87MG ATCC; procedure, shortened: as §2
Brain = test: Drug uptake in perfused mouse brain assessed as blood-brain transfer coefficient; assay type: ADME, tissue-based; conditions: in vivo
Procedure, shortened: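 In situ brain perfusion was done in adult male CD-1 mice. Radiolabeled drug in Krebs/bicarbonate buffer (gassed 95% O2/5% CO2, pH 7.4, 37 °C) was infused into the carotid artery for 0.5, 1, 2 or 4 min, then washed out tracer-free for 60 s. Brain homogenate radioactivity was counted (γ or liquid scintillation) and expressed as apparent Vd. Vd versus time was fitted by least-squares regression.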

[5] = Cell cycle arrest in human U87MG cells assessed as accumulation at G0/G1 phase at 3 uM after 24 hrs by flow cytometry; assay type: functional, cell-based; conditions: U-87MG ATCC; procedure, shortened: as §2
[6] = Cell cycle arrest in human U87MG cells assessed as accumulation at S phase at 3 uM after 24 hrs by flow cytometry; assay type: functional, cell-based; conditions: U-87MG ATCC; procedure, shortened: as §2
[7] = Cell cycle arrest in human U87MG cells assessed as accumulation at G2/M phase at 3 uM after 24 hrs by flow cytometry; assay type: functional, cell-based; conditions: U-87MG ATCC; procedure, shortened: as §2
[8] = Cell cycle arrest in human U87MG cells assessed as accumulation at G0/G1 phase at 1 uM after 24 hrs by flow cytometry; assay type: functional, cell-based; conditions: U-87MG ATCC; procedure, shortened: as §2
[9] = Cell cycle arrest in human U87MG cells assessed as accumulation at S phase at 1 uM after 24 hrs by flow cytometry; assay type: functional, cell-based; conditions: U-87MG ATCC; procedure, shortened: as §2
[10] = Cell cycle arrest in human U87MG cells assessed as accumulation at G2/M phase at 1 uM after 24 hrs by flow cytometry; assay type: functional, cell-based; conditions: U-87MG ATCC; procedure, shortened: as §2
[11] = Cell cycle arrest in human U87MG cells assessed as accumulation at G0/G1 phase at 100 nM after 24 hrs by flow cytometry; assay type: functional, cell-based; conditions: U-87MG ATCC; procedure, shortened: as §2
[12] = Cell cycle arrest in human U87MG cells assessed as accumulation at S phase at 100 nM after 24 hrs by flow cytometry; assay type: functional, cell-based; conditions: U-87MG ATCC; procedure, shortened: as §2
[13] = Cell cycle arrest in human U87MG cells assessed as accumulation at G2/M phase at 100 nM after 24 hrs by flow cytometry; assay type: functional, cell-based; conditions: U-87MG ATCC; procedure, shortened: as §2

SMILES: COc1cc([C@@H]2c3cc4c(cc3[C@@H](O[C@@H]3O[C@@H]5CO[C@@H](C)O[C@H]5[C@H](O)[C@H]3O)[C@H]3COC(=O)[C@H]23)OCO4)cc(OC)c1O [ETOPOSIDE]
IC50 [1]: 145 nM
IC50 (SK-HEP1): 62 nM
IC50 (NCI-H460): 90 nM
Activity [5]: 8.9%
Activity [6]: 4.2%
Activity [7]: 87%
Kin (Brain): 0.9 10^-4ml/g/s

SMILES: CC(=O)O[C@H]1C(=O)[C@@]2(C)[C@H]([C@H](OC(=O)c3ccccc3)[C@]3(O)C[C@H](OC(=O)[C@H](O)[C@@H](NC(=O)c4ccccc4)c4ccccc4)C(C)=C1C3(C)C)[C@]1(OC(C)=O)CO[C@@H]1C[C@@H]2O [PACLITAXEL]
Kin (Brain): 6.9 10^-4ml/g/s

SMILES: COc1cccc2c1C(=O)c1c(O)c3c(c(O)c1C2=O)C[C@@](O)(C(=O)CO)C[C@@H]3O[C@H]1C[C@H](N)[C@H](O)[C@H](C)O1 [DOXORUBICIN]
IC50 [1]: 18 nM
IC50 (SK-HEP1): 10 nM
IC50 (NCI-H460): 11 nM
Activity [11]: 30.8%
Activity [12]: 8.9%
Activity [13]: 59.9%
Kin (Brain): 2.5 10^-4ml/g/s

The next lines start with results.

Kin (Brain): 31 10^-4ml/g/s
SMILES: COc1cccc2c1C(=O)c1c(O)c3c(c(O)c1C2=O)C[C@@](O)(C(=O)COC(=O)CCC(=O)NCCCC[C@H](NC(=O)CNC(=O)[C@H](CCCNC(=N)N)NC(=O)[C@H](CO)NC(=O)CNC(=O)CNC(=O)[C@H](Cc1ccc(O)cc1)NC(=O)[C@H](Cc1ccccc1)NC(=O)[C@H](Cc1ccccc1)NC(=O)[C@@H](NC(=O)CCC(=O)OCC(=O)[C@]1(O)Cc2c(O)c4c(c(O)c2[C@@H](O[C@H]2C[C@H](N)[C@H](O)[C@H](C)O2)C1)C(=O)c1c(OC)cccc1C4=O)C(C)O)C(=O)N[C@@H](CCCNC(=N)N)C(=O)N[C@@H](CC(N)=O)C(=O)N[C@@H](CC(N)=O)C(=O)N[C@@H](Cc1ccccc1)C(=O)N[C@@H](CCCCNC(=O)CCC(=O)OCC(=O)[C@]1(O)Cc2c(O)c4c(c(O)c2[C@@H](O[C@H]2C[C@H](N)[C@H](O)[C@H](C)O2)C1)C(=O)c1c(OC)cccc1C4=O)C(=O)N[C@H](C(=O)N[C@@H](CCC(=O)O)C(=O)N[C@@H](CCC(=O)O)C(=O)N[C@@H](Cc1ccc(O)cc1)C(=O)O)[C@@H](C)O)C[C@@H]3O[C@H]1C[C@H](N)[C@H](O)[C@H](C)O1 (some centres undefined)
IC50 [1]: 6 nM
IC50 (SK-HEP1): 4.6 nM
IC50 (NCI-H460): 7.3 nM
Activity [2]: 32.3%
Activity [3]: 10.1%
Activity [4]: 57.3%

Kin (Brain): 22 10^-4ml/g/s
SMILES: COc1cc([C@@H]2c3cc4c(cc3[C@@H](O[C@@H]3O[C@@H]5CO[C@@H](C)O[C@H]5[C@H](O)[C@H]3OC(=O)CCCC(=O)NCCCC[C@H](NC(=O)CNC(=O)[C@H](CCCNC(=N)N)NC(=O)[C@H](CO)NC(=O)CNC(=O)CNC(=O)[C@H](Cc3ccc(O)cc3)NC(=O)[C@H](Cc3ccccc3)NC(=O)[C@H](Cc3ccccc3)NC(=O)[C@@H](NC(=O)CCCC(=O)O[C@H]3[C@H](O[C@@H]5c6cc7c(cc6[C@@H](c6cc(OC)c(OC(=O)CN(C)C)c(OC)c6)[C@H]6C(=O)OC[C@@H]65)OCO7)O[C@@H]5CO[C@@H](C)O[C@H]5[C@@H]3O)C(C)O)C(=O)N[C@@H](CCCNC(=N)N)C(=O)N[C@@H](CC(N)=O)C(=O)N[C@@H](CC(N)=O)C(=O)N[C@@H](Cc3ccccc3)C(=O)N[C@@H](CCCCNC(=O)CCCC(=O)O[C@H]3[C@H](O[C@@H]5c6cc7c(cc6[C@@H](c6cc(OC)c(OC(=O)CN(C)C)c(OC)c6)[C@H]6C(=O)OC[C@@H]65)OCO7)O[C@@H]5CO[C@@H](C)O[C@H]5[C@@H]3O)C(=O)N[C@H](C(=O)N[C@@H](CCC(=O)O)C(=O)N[C@@H](CCC(=O)O)C(=O)N[C@@H](Cc3ccc(O)cc3)C(=O)O)[C@@H](C)O)[C@H]3COC(=O)[C@H]23)OCO4)cc(OC)c1OC(=O)CN(C)C (some centres undefined)
IC50 [1]: 330 nM
IC50 (SK-HEP1): 48 nM
IC50 (NCI-H460): 148 nM
Activity [8]: 25.7%
Activity [9]: 3.3%
Activity [10]: 70.8%
